Bioassay records deposited in PubChem BioAssay by several laboratories.
PERK inh: human PERK inhibition, primary cell-based screen. Q9NZJ5. CHO PERK-DD fusion, SEAP luminescence translation reporter. inhibition, % at 5.6 µM. 220,000 tested, 0.17% active. AID 1416;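 active = inhibition above the mean inhibition of all tested compounds plus 3 SD, set separately per screening campaign, cut at about 2.9% in these data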;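 note: PERK kinase domain activated by AP20187 dimerizer at 100 nM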
Ins promoter up: MIN6 insulin promoter up-regulation. MIN6 insulin promoter-GFP reporter, high-content imaging; active compounds read high. z-score at 5 µM. 190,000 tested, 0.3% active;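 active = z-score above 3 at 5 µM with at least 500 cells counted in the well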
Autophagy HCS: modulators of autophagy; MEF GFP-LC3 puncta imaging; test concentration mostly 10 µM; calls only at 10 µM (by protocol); 190,000 tested, 0.98% active; AID 463193;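 active = percentage of spot-positive cells more than 3 SD above its plate mean, without a fluorescence outlier flag or 80% toxicity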
Insulin prom inh: TRM-6 insulin promoter activity inhibition | TRM-6 cells (human fetal islet line), insulin promoter-eGFP reporter, imaging; reporter expression induced with tamoxifen | inhibition, % at 2 µM | 130,000 tested, 0.9% active;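 active = inhibition above the mean plus 3 SD, with well images judged a real hit on visual review, cut at about 60% in these data, passing the limit was not always enough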
Dynein transport: dynein cargo transport inhibition | 3617.4 mouse cells, GR-EGFP nuclear translocation imaging; test concentration mostly 20 µM; stimulated with dexamethasone, 1 µM; active compounds read low | z-score, hits read low | 220,000 tested, 0.47% active | AID 1381;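 active = plate z-score of nuclear minus cytoplasmic receptor signal below a set negative limit, without overly bright fluorescence or cell loss, cut at about -3.5 in these data, passing the limit was not always enough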;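 note: z-score of nuclear minus cytoplasmic ring GR-EGFP intensity difference per well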
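Buffer or medium: tetracycline-free induction medium containing charcoal-stripped FBS / Reagent: dexamethasone agonist, 1.0 µM final, for 30 min / Technique: automated 10x imaging of fixed Hoechst-stained cells / Times: induction 48 h, compound 1 h, agonist 30 min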
Numbers stand for hits; 0 = inactive; ? = inconclusive; - = not tested or not shown; + = active, no number. Rows were chosen to be rich in hits. Some 2.1% of all compounds tested hit in one or more screens of this group.

SMILES	PERK inh	Ins promoter up	Autophagy HCS	Insulin prom inh	Dynein transport
Cc1cccc(C)c1N1C(=O)C2ON(c3ccccc3)C(c3ccncc3)C2C1=O (stereo not given)	0	0	0	-	0
Cc1ccc(N2C(=O)CC(Nc3ccccc3)C2=O)cc1 (stereo not given)	0	0	0	0	0
c1ccc(-n2cnnc2SCc2nc3ccccc3s2)cc1	0	0	+	-	0
COc1ccc2oc(C(=O)c3ccccc3)c(NC(=O)CN3CCN(C)CC3)c2c1	0	0	+	-	0
O=C1C=C(Nc2ccc(O)cc2)CC(c2ccco2)C1 (stereo not given)	0	6.8	0	0	0
COc1cc2[nH]c(=O)n(Cc3ccc(C(=O)NC4CCCC4)cc3)c(=O)c2cc1OC	0	-	0	0	0
Cn1nc([N+](=O)[O-])nc1Sc1nnc(-c2ccccc2)o1	0	?	0	0	-3.66
COc1ccc(C2CC(=O)C3=C(C2)NC(C)=C(C#N)C3c2ccc(N(C)C)cc2)cc1 (stereo not given)	0	-	+	-	0
O=C(Nc1nc2ccccc2s1)C1CC(=O)N(c2ccccc2)C1 (stereo not given)	0	0	0	0	0
CN1C(C(=O)NCc2ccccc2)CC2Cn3c(nc4cc5ccccc5cc43)C21 (stereo not given)	-	0	-	-	0
O=C(NCCN1CCN(c2ccccc2)CC1)C1CCN(S(=O)(=O)c2cccc3nsnc23)CC1	0	-	0	0	0
CC1CCCC(NC(=O)COC(=O)c2ccccc2NC(=O)c2ccco2)C1C (stereo not given)	0	0	0	0	0
N#CCCN(Cc1cccnc1)C(=O)c1sc2cc(F)ccc2c1Cl	0	0	0	0	0
Cc1ccc2nc(/C(C#N)=C\c3ccc([N+](=O)[O-])o3)[nH]c2c1	0	?	+	-	0
COc1ccc(NC(=O)N2CCCCC2)cc1	0	0	0	80	0
O=C(O)CSc1ncn[nH]1	0	0	0	77	0
CCN1C(=O)CC(N2CCN(C(c3ccccc3)c3ccccc3)CC2)C1=O (stereo not given)	0	0	0	0	0
Cc1cc(NC(=O)CSc2nnc(C3COc4ccccc4O3)o2)no1 (stereo not given)	0	0	+	0	0
Cc1cccc(C)c1NC(=O)COC(=O)Cc1ccsc1	0	-	0	67	0
Cc1ccc(-n2c(O)c(/C=N/NC(=O)C3COc4ccccc4O3)c3ccccc3c2=O)cc1 (stereo not given)	0	3.14	0	0	0
C=CCNC(=O)/C(=C\c1ccc(Br)cc1)NC(=O)c1ccccc1OC	0	3.4	0	-	0
COc1ccc(Nc2nc(N3CCCC3)nc3ccccc23)c(OC)c1	0	0	+	0	0
COc1cccc(C(=O)Nc2cc(C(=O)NCCc3ccccc3)ccc2Cl)c1	0	0	0	0	0
CCOc1ccccc1C(=O)Nc1cc(OC)ccc1OC	0	0	+	-	0
COc1ccc(OS(=O)(=O)c2c(C)noc2C)cc1	0	0	-	-	0
SMILES	PERK inh	Ins promoter up	Autophagy HCS	Insulin prom inh	Dynein transport
COc1cccc(CNC(=O)CCC2CCCN(C(=O)c3ccc(OC)o3)C2)c1 (stereo not given)	0	-	0	-	0
Cc1ccc(C(=O)O)cc1NC(=S)NC(=O)Cc1ccccc1	0	0	0	-	0
COc1ccc(/C=C/C(=O)OCC(=O)NCc2ccco2)c(OC)c1	0	0	0	0	0
Cc1ccc(-n2ncc3c(SCc4cccnc4)ncnc32)c(C)c1	0	0	0	0	0
CC(=O)Nc1ccccc1NC(=O)CN(C)S(=O)(=O)c1ccc(C)cc1	0	-	0	0	0
COc1cccc(OCCCn2cc(/C=C3/C(=N)N4C=C(C)SC4=NC3=O)c3ccccc32)c1	0	0	0	0	0
Cc1cc(Br)cnc1NC(=S)Nc1ccc(F)cc1F	0	0	0	-	0
COc1ccc([N+](=O)[O-])c(OC)c1C(=O)NC(=O)Nc1c(F)cc(F)cc1F	0	0	-	-	0
CCCCOc1ccccc1NC(=O)Cn1c(-c2nonc2N)nc2ccccc21	0	0	+	-	0
Cc1cc(=O)oc(C)c1C(=O)OCC(=O)c1ccc(Cl)cc1	0	0	0	0	0
COc1cc2nc(NCC3CCCO3)n3nc(-c4cccnc4)nc3c2cc1OC (stereo not given)	0	0	0	-	0
CC(=O)c1ccc(S(=O)(=O)N2CCN(CC#N)CC2)cc1	4.5	0	-	-	0
CCOC(=O)c1oc2ccc(Br)cc2c1NC(=O)CN1CCN(C)CC1	0	0	0	0	0
CC1=CC(C)(C)N(S(=O)(=O)c2ccc(F)cc2)c2ccccc21	0	0	0	0	0
Cc1nc2ccccc2nc1N/N=C/c1ccc(O)cc1	0	0	-	-	0
Cc1cccc(C)c1NC(=O)COC(=O)c1cccnc1	0	0	+	-	0
CC1(C)CC(=O)C2=C(C1)OC(N)=C(C#N)C2C1CC=CCC1 (stereo not given)	0	0	0	0	0
Cc1nnc(SCC(=O)N(C)c2ccccc2)n1Cc1ccccc1	0	0	0	-	0
COc1cccc2sc(Nc3nnc(-c4cccs4)o3)nc12	0	0	+	-	0
CC(C)(C=O)C1=CC(=O)c2ccccc2C1=O	0	0	0	0	-3.6
Cc1ccc(-n2sc3ccccc3c2=O)cc1S(=O)(=O)N1CCCCC1	0	0	0	75	0
NC(=NC(=O)c1ccccc1)N1CCN(C(c2ccccc2)c2ccccc2)CC1	0	0	-	-	0
CCC(C)(C)n1nnnc1C(C(C)C)N1CCSCC1 (stereo not given)	0	0	+	0	0
CCOC(=O)c1ccccc1NS(=O)(=O)c1ccc(OCC)cc1	0	0	+	0	0
CCOC(=O)c1sc(NC(=O)c2c(C)noc2C)c(C(=O)OCC)c1C	0	-	+	0	0
SMILES	PERK inh	Ins promoter up	Autophagy HCS	Insulin prom inh	Dynein transport
Cc1ccc(S(=O)(=O)N(C)CC(=O)Nc2cccc(C)n2)cc1	0	0	0	79	0
COC(=O)C1=C(N)n2c(s/c(=C\c3cccnc3)c2=O)=C(C(=O)OC)C1c1cccnc1 (stereo not given)	0	3.2	0	0	0
CCN(CC)CCNC(CC(=O)Nc1ccc(Cl)cc1Cl)C(=O)O (stereo not given)	0	-	0	94	0
Cc1ccc(C(=O)O)cc1NC(=O)CCc1ccccc1	0	0	+	0	0
COc1ccc(CNC(=O)CSc2cccc3cccnc23)cc1	0	0	-	-	0
OC(c1ccccn1)(c1ccccn1)c1ccccn1	0	0	0	0	0
O=C(N/N=C/c1cccs1)c1ccc2c(c1)OCO2	0	0	0	-	0
Cc1c(C(=O)Nc2cccc(Cl)c2)c2ccccn2c1CCc1ccncc1	0	0	+	-	0
COc1ccc(C2C(C(C)=O)=C(C)N=c3s/c(=C/c4ccc5c(c4)OCO5)c(=O)n32)cc1 (stereo not given)	0	0	0	0	0
CC/C(=N\NC(=O)c1ccc(-c2ccccc2)cc1)C12CC3CC(CC(C3)C1)C2	0	-	0	-	0
